According to publication PMC4838516 (ChemMedChem, 2016):
Read-outs that look alike come from different tables or passages of the source.

Assays:
KSHV Pr = KSHV Pr (Human herpesvirus 8 type P, UniProt Q2HRB6); assay: Dose-response kinetic assay of KSHV Pr with fluorogenic P6R substrate; assay type: biochemical; details: read-out: KSHV Pr IC50
Outline: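 Manual kinetic dose-response assay on KSHV Pr with the P6R substrate Ac-Pro-Val-Tyr-tBG-Leu-Gln-Ala-(rhodamine110)-dPro, read in a plate reader at ex/em 485/530 nm. IC50 was taken from dose-response curves of enzymatic activity; reported values are means.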

HCMV Pr = HCMV Pr (Human cytomegalovirus, UniProt P16753); assay: Dose-response kinetic assay of HCMV Pr with ACC tetrapeptide substrate; assay type: biochemical; details: read-out: HCMV Pr IC50; --- = No quantifiable inhibition
Sequence of HCMV Pr (P16753 1-256): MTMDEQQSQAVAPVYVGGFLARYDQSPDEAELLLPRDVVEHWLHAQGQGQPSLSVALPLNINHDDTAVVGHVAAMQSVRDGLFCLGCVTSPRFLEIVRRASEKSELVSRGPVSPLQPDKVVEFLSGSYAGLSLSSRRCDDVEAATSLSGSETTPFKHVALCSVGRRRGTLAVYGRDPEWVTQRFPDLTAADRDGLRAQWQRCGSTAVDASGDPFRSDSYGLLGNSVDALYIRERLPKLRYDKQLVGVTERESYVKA
Outline: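 Manual kinetic fluorescence assay on HCMV Pr using the tetrapeptide Ac-tBG-tBG-Asn(NMe2)-Ala carrying an ACC fluorophore, with ex/em 380/460 nm. Activity was followed over a dilution series of test compound to determine the IC50.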

Sequence of KSHV Pr (Q2HRB6 1-230): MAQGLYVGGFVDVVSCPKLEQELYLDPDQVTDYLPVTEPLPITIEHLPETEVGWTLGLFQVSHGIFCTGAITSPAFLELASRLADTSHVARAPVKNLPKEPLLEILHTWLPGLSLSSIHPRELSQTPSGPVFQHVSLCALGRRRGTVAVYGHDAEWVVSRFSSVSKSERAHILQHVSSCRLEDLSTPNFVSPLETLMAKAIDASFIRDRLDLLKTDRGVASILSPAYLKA

**Q.** Which IC50 (KSHV Pr) does the source give for `Nc1nc(-c2ccccc2)cs1` [Fragment 20] here?
**A.** The IC50 was > 1000 µM.

**Q.** And the IC50 (KSHV Pr; P6R rhodamine110 substrate)?
**A.** The IC50 was > 500 µM.

**Q.** What about the IC50 (HCMV Pr) of the same compound?
**A.** The IC50 was > 500 µM.
